From ChEMBL document CHEMBL4028872, “Structure-Activity Relationship, Pharmacological Characterization, and Molecular Modeling of Noncompetitive Inhibitors of the Betaine/γ-Aminobutyric Acid Transporter 1 (BGT1)” (J Med Chem, 2017) come the findings set out here.

Format in all cases: cell-based
For assay [1], the target named is T1, Sodium- and chloride-dependent GABA transporter 3 (Homo sapiens, UniProt P48066).
T1 sequence (P48066 whole entry): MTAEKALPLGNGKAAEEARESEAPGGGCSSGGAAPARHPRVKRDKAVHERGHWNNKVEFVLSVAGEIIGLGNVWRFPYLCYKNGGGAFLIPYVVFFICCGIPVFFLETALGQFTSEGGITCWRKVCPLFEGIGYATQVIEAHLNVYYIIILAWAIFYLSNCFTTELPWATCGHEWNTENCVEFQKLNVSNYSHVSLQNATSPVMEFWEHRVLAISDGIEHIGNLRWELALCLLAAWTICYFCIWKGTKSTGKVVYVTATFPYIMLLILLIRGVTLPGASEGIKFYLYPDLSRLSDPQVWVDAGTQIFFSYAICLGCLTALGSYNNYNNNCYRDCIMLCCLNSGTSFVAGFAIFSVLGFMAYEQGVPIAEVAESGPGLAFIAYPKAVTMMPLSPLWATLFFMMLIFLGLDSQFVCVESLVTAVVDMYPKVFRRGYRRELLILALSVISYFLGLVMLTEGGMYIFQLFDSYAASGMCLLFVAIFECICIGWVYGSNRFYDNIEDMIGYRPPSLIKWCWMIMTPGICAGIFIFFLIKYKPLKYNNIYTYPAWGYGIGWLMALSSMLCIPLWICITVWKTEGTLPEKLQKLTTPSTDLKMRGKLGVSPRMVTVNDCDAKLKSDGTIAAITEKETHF
Description: Inhibition of human GAT3 expresses in tsA201 cells assessed as reduction in [3H]GABA uptake after 3 mins by scintillation counting method. Put shortly: (§1)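 Wild-type human GAT transiently expressed in tsA201 cells via pcDNA5/FRT and PolyFect. Uptake of 30 nM [3H]GABA was run for 3 min at 37 °C in HBSS/20 mM HEPES with 1 mM CaCl2 and 1 mM MgCl2, pH 7.4, across a range of test concentrations. Ice-cold washes were followed by scintillation counting. IC50 was obtained by sigmoidal variable-slope fitting, reported as mean pIC50 ± S.E.M.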

In assay [2] the target is T2, Sodium- and chloride-dependent betaine transporter (Homo sapiens, UniProt P48065).
T2 sequence (P48065 whole entry): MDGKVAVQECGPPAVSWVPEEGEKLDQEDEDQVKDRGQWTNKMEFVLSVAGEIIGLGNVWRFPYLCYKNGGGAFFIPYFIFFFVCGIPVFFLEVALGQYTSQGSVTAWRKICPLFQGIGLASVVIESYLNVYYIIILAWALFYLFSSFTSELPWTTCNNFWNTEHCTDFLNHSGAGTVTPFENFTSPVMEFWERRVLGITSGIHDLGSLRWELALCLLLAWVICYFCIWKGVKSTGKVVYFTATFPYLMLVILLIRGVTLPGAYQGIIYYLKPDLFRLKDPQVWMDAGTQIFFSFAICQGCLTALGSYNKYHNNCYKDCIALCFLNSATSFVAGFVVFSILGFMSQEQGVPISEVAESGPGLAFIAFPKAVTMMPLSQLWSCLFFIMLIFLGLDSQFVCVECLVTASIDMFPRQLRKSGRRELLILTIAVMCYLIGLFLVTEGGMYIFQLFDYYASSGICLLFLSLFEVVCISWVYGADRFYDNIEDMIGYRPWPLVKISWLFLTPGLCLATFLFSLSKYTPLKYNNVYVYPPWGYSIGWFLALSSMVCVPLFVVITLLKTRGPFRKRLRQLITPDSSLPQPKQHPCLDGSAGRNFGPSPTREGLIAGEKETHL
Description: Inhibition of human BGT1 expresses in tsA201 cells assessed as reduction in [3H]GABA uptake after 3 mins by scintillation counting method. The settings on record: for pIC50: read-out: IC50. An outline of the steps: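 tsA201 cells transiently transfected with wild-type or mutant human BGT1 (PolyFect) were plated about 24 h before assay. Three ice-cold washes followed, then scintillation counting.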

The target in assay [3] is Sodium- and chloride-dependent GABA transporter 1 (Homo sapiens, UniProt P30531).
Chain of Sodium- and chloride-dependent GABA transporter 1 (P30531 whole entry): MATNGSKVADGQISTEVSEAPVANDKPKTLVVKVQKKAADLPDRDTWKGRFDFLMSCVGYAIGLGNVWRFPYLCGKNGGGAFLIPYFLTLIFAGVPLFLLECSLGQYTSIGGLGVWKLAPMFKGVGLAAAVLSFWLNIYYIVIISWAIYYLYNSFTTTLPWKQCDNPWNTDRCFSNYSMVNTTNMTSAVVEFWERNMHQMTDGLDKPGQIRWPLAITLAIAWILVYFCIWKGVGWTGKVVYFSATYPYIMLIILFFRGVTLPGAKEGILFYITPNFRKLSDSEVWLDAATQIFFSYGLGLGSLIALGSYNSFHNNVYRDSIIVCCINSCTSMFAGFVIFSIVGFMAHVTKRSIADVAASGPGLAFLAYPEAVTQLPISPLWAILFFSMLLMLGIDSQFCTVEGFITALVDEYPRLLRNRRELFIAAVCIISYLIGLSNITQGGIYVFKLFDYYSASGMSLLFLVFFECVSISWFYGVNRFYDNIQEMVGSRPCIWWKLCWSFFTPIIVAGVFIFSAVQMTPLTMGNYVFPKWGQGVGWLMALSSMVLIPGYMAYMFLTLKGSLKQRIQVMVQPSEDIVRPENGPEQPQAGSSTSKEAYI
Assay [4] concerns the target T3, Sodium- and chloride-dependent GABA transporter 2 (Homo sapiens, UniProt Q9NSD5).
T3 sequence (Q9NSD5 whole entry): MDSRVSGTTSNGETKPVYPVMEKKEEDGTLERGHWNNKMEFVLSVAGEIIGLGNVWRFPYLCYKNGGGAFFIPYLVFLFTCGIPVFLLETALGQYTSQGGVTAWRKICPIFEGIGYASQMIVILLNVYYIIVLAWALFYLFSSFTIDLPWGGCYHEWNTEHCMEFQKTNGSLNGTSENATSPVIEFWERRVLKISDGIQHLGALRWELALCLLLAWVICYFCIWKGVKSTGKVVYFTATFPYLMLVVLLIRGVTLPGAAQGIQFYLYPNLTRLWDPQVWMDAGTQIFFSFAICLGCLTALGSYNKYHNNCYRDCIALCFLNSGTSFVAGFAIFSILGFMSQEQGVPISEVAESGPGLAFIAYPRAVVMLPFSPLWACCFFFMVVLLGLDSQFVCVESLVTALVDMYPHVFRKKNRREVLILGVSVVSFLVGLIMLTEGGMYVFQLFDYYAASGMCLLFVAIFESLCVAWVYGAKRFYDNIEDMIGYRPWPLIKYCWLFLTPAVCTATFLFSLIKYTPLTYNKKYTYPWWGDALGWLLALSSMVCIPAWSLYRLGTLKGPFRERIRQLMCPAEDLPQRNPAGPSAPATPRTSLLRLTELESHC
The assay can be described thus: Inhibition of human GAT2 expresses in tsA201 cells assessed as reduction in [3H]GABA uptake after 3 mins by scintillation counting method. An outline of the steps: as §1

The target in assay [5] is Sodium- and chloride-dependent betaine transporter (Homo sapiens, UniProt P48065, Q299L). The assay can be described thus: Inhibition of human BGT1 Q299L mutant expressed in tsA201 cells assessed as reduction in [3H]GABA uptake after 3 mins by scintillation counting method. Put shortly:
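Site-directed mutant transporters transiently transfected (PolyFect) into tsA201 cells, plated and used about 24 h later. Cells were washed with HBSS containing 20 mM HEPES, 1 mM CaCl2 and 1 mM MgCl2, pH 7.4. IC50 was taken from variable-slope sigmoidal fits. Triplicates, at least three independent experiments.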

Structures are written as SMILES. pIC50: −log10 of the molar value. Some results are limits rather than exact numbers.

Chain of Sodium- and chloride-dependent betaine transporter (Homo sapiens, UniProt P48065, Q299L) (P48065 whole entry Q299L): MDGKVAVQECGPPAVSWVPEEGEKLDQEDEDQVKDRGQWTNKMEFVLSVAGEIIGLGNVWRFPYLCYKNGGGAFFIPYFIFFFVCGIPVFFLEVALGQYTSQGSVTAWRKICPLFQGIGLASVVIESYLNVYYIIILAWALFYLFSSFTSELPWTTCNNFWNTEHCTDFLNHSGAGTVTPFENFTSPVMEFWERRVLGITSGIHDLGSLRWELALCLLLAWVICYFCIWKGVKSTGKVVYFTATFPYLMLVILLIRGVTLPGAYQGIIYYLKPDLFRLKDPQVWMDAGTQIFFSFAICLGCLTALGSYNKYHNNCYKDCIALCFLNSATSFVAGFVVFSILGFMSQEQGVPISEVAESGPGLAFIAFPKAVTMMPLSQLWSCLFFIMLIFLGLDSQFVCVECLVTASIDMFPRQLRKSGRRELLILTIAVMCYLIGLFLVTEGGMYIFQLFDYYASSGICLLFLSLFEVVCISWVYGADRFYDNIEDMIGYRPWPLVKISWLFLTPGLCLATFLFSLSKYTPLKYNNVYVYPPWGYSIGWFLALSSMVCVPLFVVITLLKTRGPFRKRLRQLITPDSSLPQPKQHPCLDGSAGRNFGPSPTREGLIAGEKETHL

Take `O=C(NC1CCN(Cc2ccccc2)CC1)c1ccc(Cl)cc1Cl`: the pIC50 in assay [1] was less than 4.00; in assay [2] it was 4.74; in assay [3], less than 4.00; in assay [4] it was less than 4.00; in assay [5] it was 5.52.
As for `O=C(NC1CCN(Cc2ccccc2)CC1)c1ccc(Cl)nc1Cl`, the pIC50 in assay [1] (read-out: IC50) is less than 3.00; in assay [2], 4.36; in assay [3] (read-out: IC50) it was less than 3.00; in assay [4] (read-out: IC50), 3.32; in assay [5], 5.10. Further, in assay [2] (read-out: pIC50 (converted)), the IC50 is 40.7 µM.

The term pIC50 denotes the negative decadic logarithm of the IC50, by convention in mol/L.
